Molecules are shown by their SMILES. Converted amounts (≈) assume the structure as drawn. Where only a bound is given, the exact number is not on record here.

Consider eleven compounds from ChEMBL document CHEMBL1154403, “Serotypes, Clones, and Mechanisms of Resistance of Erythromycin-Resistant Streptococcus pneumoniae Isolates Collected in Spain” (2007).

What all share (type): functional
Assay [1] has as its system Streptococcus pneumoniae. Kind of assay: Antibacterial activity against erythromycin-resistant Streptococcus pneumoniae by microdilution method. Put shortly: (§1)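 Broth microdilution MICs per CLSI on all 125 erythromycin-resistant pneumococcal isolates, using Mueller-Hinton broth with 2 to 5% lysed horse blood in prepared panels. Example ranges: erythromycin 0.25 to 32 μg/ml, clindamycin 0.25 to 0.5 μg/ml, penicillin 0.03 to 8 μg/ml, telithromycin 0.015 to 32 μg/ml (separate panel). Quality control strain: S. pneumoniae ATCC 49619.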
In general terms: In broth dilution the organism is exposed to a series of concentrations in liquid medium.

Assay [2] concerns Streptococcus pneumoniae. Kind of assay: Antibacterial activity against erythromycin-resistant Streptococcus pneumoniae assessed as percent sensitive isolates by CLSI breakpoint method.
Assay [3] concerns Streptococcus pneumoniae. The assay is described as follows: Antibacterial activity against erythromycin-resistant Streptococcus pneumoniae assessed as percent resistant isolates by microdilution method. Put shortly: as §1
Assay [4] relates to Streptococcus pneumoniae. The assay is described as follows: Antibacterial activity against erythromycin-resistant Streptococcus pneumoniae assessed as percent resistant isolates by CLSI breakpoint method.
In assay [5] the test system is Streptococcus pneumoniae. The assay is described as follows: Antibacterial activity against macrolide-resistant Streptococcus pneumoniae isolates by double-disk diffusion method. The procedure, abridged:
(§2)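 Macrolide resistance phenotype assigned by double-disk diffusion with erythromycin (15 μg) and clindamycin (2 μg) disks placed 12 mm apart, edge to edge. After incubation, a flattened clindamycin zone next to the erythromycin disk (D zone) marked inducible resistance. A conserved clindamycin zone marked the M phenotype.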
In general terms: In agar diffusion tests the substance spreads into inoculated agar from a disc or well.

Assay [6] concerns Streptococcus pneumoniae. The assay is described as follows: Antibacterial activity against constitutive macrolide-lincosamide-streptogramin B-resistant Streptococcus pneumoniae isolates by double-disk diffusion method. The procedure, abridged:
as §2

Assay [7] has as its system Streptococcus pneumoniae. The assay is described as follows: Antibacterial activity against inducible macrolide-lincosamide-streptogramin B-resistant Streptococcus pneumoniae isolates by double-disk diffusion method. Put shortly:
as §2

For assay [8], the system named is Streptococcus pneumoniae. Kind of assay: Antibacterial activity Streptococcus pneumoniae expressing erm(B) and/or mef genes at 0.25 ug/ml by broth microdilution method. Put shortly:
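Clinical erythromycin-resistant pneumococcal isolates identified by bile solubility and optochin susceptibility. MICs were determined by CLSI broth microdilution in Mueller-Hinton broth with 2 to 5% lysed horse blood, using commercial prepared panels; telithromycin was tested on a separate panel across 0.015 to 32 μg/ml. S. pneumoniae ATCC 49619 served as quality control.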

Assay [9] has as its system Streptococcus pneumoniae. Kind of assay: Antibacterial activity against inducible macrolide-lincosamide-streptogramin B-resistant Streptococcus pneumoniae expressing erm(B) and tet(M) genes assessed as percent resistant isolates by broth microdilution method. Put shortly:
as §1

As a reminder, the MIC is the lowest concentration found to suppress growth. Read a low MIC as inhibition by little substance. One may read the MIC50 as an inhibitory concentration at the 50% level, which refers to growth in some studies and to a panel of isolates in others. Low readings indicate higher susceptibility, high ones lower susceptibility. In general, MIC90 refers to the lowest concentration that inhibits either 90% of growth or 90% of the strains tested, depending on the study. A lower MIC90 goes with higher susceptibility. Take `CC[C@H]1OC(=O)[C@H](C)[C@@H](O[C@H]2C[C@@](C)(OC)[C@@H](O)[C@H](C)O2)[C@H](C)[C@@H](O[C@@H]2O[C@H](C)C[C@H](N(C)C)[C@H]2O)[C@](C)(O)C[C@@H](C)CN(C)[C@H](C)[C@@H](O)[C@]1(C)O` [AZITHROMYCIN]: in assay [1], the MIC was > 4 µg/mL, the MIC50 is > 4 µg/mL and the MIC90 is > 4 µg/mL. Further, the Activity entry in assay [2] is on record as “<=0.5 ug ml-1”. In addition, the Activity in assay [3] is 100%. In addition, in assay [4], the “CLSI resistance breakpoint (MIC)” value is on record as “>=2 ug ml-1”.

With `CO/N=C(\C(=O)N[C@@H]1C(=O)N2C(C(=O)O)=C(COC(C)=O)CS[C@H]12)c1csc(N)n1` [CEFOTAXIME], in [1], the MIC is ≤ 0.06 µg/mL, the MIC50 came out at 0.25 µg/mL (≈ 0.549 µM) and the MIC90 was 0.5 µg/mL (≈ 1.1 µM). Besides, in [2], the Activity result is “<=1 ug ml-1”. Also, the Activity in assay [3] is 0.8%. For the same compound, in assay [4], the “CLSI resistance breakpoint (MIC)” value is “>=4 ug ml-1”.

For the compound `O=C(N[C@H](CO)[C@H](O)c1ccc([N+](=O)[O-])cc1)C(Cl)Cl` [CHLORAMPHENICOL], in [1], the MIC is > 8 µg/mL, the MIC50 was 2 µg/mL (≈ 6.19 µM) and the MIC90 was > 8 µg/mL. In [2], the Activity result is on record as “<=4 ug ml-1”. Further, in assay [3], the Activity was 34.4%. Further, the “CLSI resistance breakpoint (MIC)” value in assay [4] was “>=8 ug ml-1”.

Turning to `CCC[C@@H]1C[C@@H](C(=O)N[C@@H]([C@H]2O[C@H](SC)[C@H](O)[C@@H](O)[C@H]2O)[C@H](C)Cl)N(C)C1` [CLINDAMYCIN], the MIC in assay [1] is > 0.5 µg/mL; in assay [5] it was ≤ 0.25 µg/mL; in assay [6] it was > 0.5 µg/mL; in assay [7] it was > 0.5 µg/mL. In addition, the MIC50 in assay [1] was > 0.5 µg/mL. In addition, the MIC90 in assay [1] was > 0.5 µg/mL. Further, the figures for the Activity result in [2] and in assay [3] were “<=0.25 ug ml-1” and 87.2%, respectively. Besides, in [4], the “CLSI resistance breakpoint (MIC)” value is “>=1 ug ml-1”.

Regarding `CC[C@H]1OC(=O)[C@H](C)[C@@H](O[C@H]2C[C@@](C)(OC)[C@@H](O)[C@H](C)O2)[C@H](C)[C@@H](O[C@@H]2O[C@H](C)C[C@H](N(C)C)[C@H]2O)[C@](C)(O)C[C@@H](C)C(=O)[C@H](C)[C@@H](O)[C@]1(C)O` [ERYTHROMYCIN], in [1], the MIC50 is > 32 µg/mL. Besides, the MIC90 in assay [1] is > 32 µg/mL. For the same compound, the Activity entry is reported as “<=0.25 ug ml-1” in assay [2] and 100% in [3]. Besides, the values for the MIC in [5], in assay [6] and in assay [7] were 2 µg/mL (≈ 2.73 µM), > 32 µg/mL and ≥ 4 µg/mL, respectively. Also, in assay [4], the “CLSI resistance breakpoint (MIC)” value is reported as “>=1 ug ml-1”.

For the compound `CO[C@@H]1[C@@H](O[C@@H]2O[C@H](C)[C@@H](O[C@H]3C[C@@](C)(O)[C@@H](OC(=O)CC(C)C)[C@H](C)O3)[C@H](N(C)C)[C@H]2O)[C@@H](CC=O)C[C@@H](C)[C@@H](O)/C=C/C=C/C[C@@H](C)OC(=O)C[C@H]1OC(C)=O` [JOSAMYCIN], the MIC in assay [1] is > 2 µg/mL; in [5], ≤ 0.5 µg/mL; in assay [6] it was > 2 µg/mL; in [7], > 2 µg/mL. Moreover, in assay [1], the MIC50 was > 2 µg/mL. Moreover, the MIC90 in assay [1] was > 2 µg/mL. Further, the Activity result was “<=1 ug ml-1” in assay [2] and 87.2% in assay [3]. The “CLSI resistance breakpoint (MIC)” value in [4] is “>=4 ug ml-1”.

Consider `C[C@H]1COc2c(N3CCN(C)CC3)c(F)cc3c(=O)c(C(=O)O)cn1c23.C[C@H]1COc2c(N3CCN(C)CC3)c(F)cc3c(=O)c(C(=O)O)cn1c23.O` [LEVOFLOXACIN], for which, in assay [1], the minimal inhibitory concentration (MIC) is > 4 µg/mL, the MIC50 came out at 1 µg/mL and the MIC90 was 1 µg/mL. In addition, the Activity entry in assay [2] is recorded as “<=2 ug ml-1”. Further, the Activity in assay [3] stood at 4%. The “CLSI resistance breakpoint (MIC)” value in assay [4] is “>=8 ug ml-1”.

With `COc1c(N2C[C@@H]3CCCN[C@@H]3C2)c(F)cc2c(=O)c(C(=O)O)cn(C3CC3)c12` [MOXIFLOXACIN], in assay [1], the MIC is > 1 µg/mL, the MIC50 is ≤ 0.25 µg/mL and the MIC90 is ≤ 0.25 µg/mL. Moreover, in assay [3], the Activity was determined as 2.4%.

In assay [1], `CC[C@H]1OC(=O)[C@H](C)C(=O)[C@H](C)[C@@H](O[C@@H]2O[C@H](C)C[C@H](N(C)C)[C@H]2O)[C@](C)(OC)C[C@@H](C)C(=O)[C@H](C)[C@H]2N(CCCCn3cnc(-c4cccnc4)c3)C(=O)O[C@]12C` [TELITHROMYCIN] gave an MIC of 0.03 µg/mL (≈ 0.0369 µM), an MIC50 of 0.03 µg/mL (≈ 0.0369 µM) and an MIC90 of 0.25 µg/mL (≈ 0.308 µM). In assay [8], the Activity is listed as 90%. In addition, the Activity result in assay [2] is “<=1 ug ml-1”. Moreover, in [3], the Activity is recorded as 0%. For the same compound, the “CLSI resistance breakpoint (MIC)” value in assay [4] was “>=4 ug ml-1”.

`CN(C)[C@@H]1C(O)=C(C(N)=O)C(=O)[C@@]2(O)C(O)=C3C(=O)c4c(O)cccc4[C@@](C)(O)[C@H]3C[C@@H]12` [TETRACYCLINE]: in [1], the MIC was > 4 µg/mL, the MIC50 was > 4 µg/mL and the MIC90 is > 4 µg/mL. In assay [9], the Activity is on record as 90%. Besides, the Activity result in assay [2] is reported as “<=2 ug ml-1”. Further, the Activity in assay [3] is 77.6%. Besides, the “CLSI resistance breakpoint (MIC)” value in [4] is listed as “>=8 ug ml-1”.

With `CN[C@H](CC(C)C)C(=O)N[C@H]1C(=O)N[C@@H](CC(N)=O)C(=O)N[C@H]2C(=O)N[C@H]3C(=O)N[C@H](C(=O)N[C@H](C(=O)O)c4cc(O)cc(O)c4-c4cc3ccc4O)[C@H](O)c3ccc(c(Cl)c3)Oc3cc2cc(c3O[C@@H]2O[C@H](CO)[C@@H](O)[C@H](O)[C@H]2O[C@H]2C[C@](C)(N)[C@H](O)[C@H](C)O2)Oc2ccc(cc2Cl)[C@H]1O` [VANCOMYCIN], in assay [1], the MIC came out at 1 µg/mL (≈ 0.69 µM), the MIC50 was ≤ 0.25 µg/mL and the MIC90 is 1 µg/mL (≈ 0.69 µM). For the same compound, the Activity result in assay [2] is “<=1 ug ml-1”. Besides, in assay [3], the Activity was found to be 0%.
